According to paper PMC9298314 (The Febs Journal, 2021):
Peptide text beside a SMILES is read from it.

Legend:
BT‐474 = test: CellTiter‐Blue cell viability assay; type: cell-based, human; details: read-out: IC50 (µM) BT‐474, 24 h, peptide 0.01 to 100 µM, serum‐free medium
Method in brief: (§1)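 Cells were seeded per mL as follows: BT‑20, SKBR3 and Hs68 at 1.5×10⁵; BT‑474 at 3.0×10⁵; MCF 10A at 4.0×10⁵; MDA‑MB‑231 at 1.0×10⁵. After 24 h, wells were PBS‑washed twice and exposed to test compound in complete serum‑free medium for 24 h at 37 °C, 5% CO₂. CellTiter‑Blue was added for 3 h and fluorescence read at 560/590 nm. Untreated cells set 100%, 1% Triton X‑100 set 0%. IC50 came from a log(inhibitor)–normalized response fit, using independent cultures on different days.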

[1] = test system: human red blood cells (RBCs); test: Hemolytic activity; type: cell-based; details: 100 µM peptide, human RBCs 0.25% v/v in PBS pH 7.4, 24 h, 37 °C
Method in brief: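 Blood spun 1000 g for 10 min at 4 °C and washed three times. RBCs held at 0.25% v/v in PBS pH 7.4 with a peptide series (0.01–100), 24 h at 37 °C with gentle agitation. After spinning 1000 g for 5 min at 4 °C, supernatant hemoglobin read at A415. PBS is 0% and 1% Triton X‐100 is 100%; melittin served as peptide control. % = (A − Aneg)/(Apos − Aneg) × 100.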

BT‐20 = test: CellTiter‐Blue cell viability assay; type: cell-based, human; details: read-out: IC50 (µM) BT‐20, 24 h, peptide 0.01 to 100 µM, serum‐free medium
Method in brief: as §1

MDA‐MB‐231 [2] = test: CellTiter‐Blue cell viability assay; type: cell-based, human; details: read-out: IC50 (µM) MDA‐MB‐231, 24 h, peptide 0.01 to 100 µM, serum‐free medium
Method in brief: as §1

Hs68 = test: CellTiter‐Blue cell viability assay; type: cell-based, human; details: read-out: IC50 (µM) Hs68, 24 h, peptide 0.01 to 100 µM, serum‐free medium
Method in brief: as §1

MCF 10A = test: CellTiter‐Blue cell viability assay; type: cell-based, human; details: read-out: IC50 (µM) MCF 10A, 24 h, peptide 0.01 to 100 µM, serum‐free medium
Method in brief: as §1

SKBR3 = test: CellTiter‐Blue cell viability assay; type: cell-based, human; details: read-out: IC50 (µM) SKBR3, 24 h, peptide 0.01 to 100 µM, serum‐free medium
Method in brief: as §1

MDA‐MB‐231 [3] = test: Internalization of CF‐labeled peptide, flow cytometry and confocal microscopy; type: cell-based, human; details: CF‐labeled peptide 1 µM, flow cytometry
Method in brief: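 Cells seeded 5.0 × 10⁴ per well for 24 h, then washed. Exposed to CF‐labelled peptide (final 1) for 15, 60, 360 and 1440 min at 37 °C, 5% CO₂. Collected and washed; 10 000 cells read by flow cytometry, with autofluorescence subtracted. Duplicates on three independent days.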

| Compound | IC50 (BT‐474) [µM] | H max (% hemolysis at the highest concentration tested) [1] [%] | IC50 (BT‐20) [µM] | IC50 (MDA‐MB‐231 [2]) [µM] | IC50 (Hs68) [µM] | IC50 (MCF 10A) [µM] | IC50 (SKBR3) [µM] | Fluorescence intensity decay with time, MDA‐MB‐231 (MDA‐MB‐231 [3]) |
| --- | --- | --- | --- | --- | --- | --- | --- | --- |
| C[C@H](NC(=O)[C@H](CCCCN)NC(=O)[C@H](Cc1ccc(O)cc1)NC(=O)[C@H](CCCCN)NC(=O)[C@H](CCCCN)NC(=O)[C@H](CCCCN)NC(=O)[C@H](Cc1ccc(O)cc1)NC(=O)[C@H](CCCNC(=N)N)NC(=O)[C@H](CCCCN)NC(=O)[C@@H](N)CCCCN)C(=O)N[C@@H](Cc1ccc(O)cc1)C(=O)N[C@@H](CCCCN)C(=O)N1CCC[C@H]1C(=O)N[C@@H](Cc1ccc(O)cc1)C(=O)N[C@@H](CCCCN)C(=O)N[C@@H](CCCCN)C(=O)N[C@@H](CCCCN)C(=O)N[C@@H](CCCCN)C(=O)N[C@@H](CCCCN)C(=O)N[C@@H](Cc1ccccc1)C(N)=O [vCPP0275] (H-KKRYKKKYKAYKPYKKKKKF-NH2) | > 100 | 14.6 ± 0.9 | 44.8 ± 1.1 | > 100 | > 100 | > 100 | 34 ± 1 | – |
| CF‐WRRRYRRWRRRRRWRRRPRR‐amide [CF‐vCPP2319] | – | – | – | – | – | – | – | decreases slowly during 24 h |
| CC(C)C[C@H](NC(=O)CNC(=O)[C@H](CC(C)C)NC(=O)[C@H](CC(C)C)NC(=O)[C@H](CCC(N)=O)NC(=O)[C@H](CCCNC(=N)N)NC(=O)[C@H](CC(C)C)NC(=O)[C@@H](NC(=O)[C@H](CC(C)C)NC(=O)[C@H](CCCNC(=N)N)NC(=O)[C@@H](N)CCCNC(=N)N)[C@@H](C)O)C(=O)NCC(=O)N[C@@H](CO)C(=O)N[C@@H](CCCNC(=N)N)C(=O)N[C@@H](CCCNC(=N)N)C(=O)N[C@@H](CCCNC(=N)N)C(=O)N[C@@H](CCCNC(=N)N)C(=O)N[C@@H](CCCNC(=N)N)C(=O)N[C@@H](CO)C(=O)N[C@@H](CCCNC(=N)N)C(N)=O [vCPP0769] (H-RRLTLRQLLGLGSRRRRRSR-NH2) | 37.5 ± 1.7 | 56.2 ± 1.5 | 3.5 ± 1.5 | 9 ± 0.1 | 53.4 ± 0.7 | 55.4 ± 1.7 | 21.1 ± 2 | – |
